Screening data as filed in PubChem BioAssay.
These entries were drawn from the full list.
Apaf-1 act: activates human Apaf-1 apoptosome. Apaf-1 apoptosome caspase-3 activation, DEVD-Rh110 fluorescence; active compounds read low. hit rate 0.31% among 330,000. AID 489031. O14727. activity change, negative = activation, % at 20 µM;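 active = activity change at or below -40% at 20 µM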
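Material: biochemical Apaf-1 apoptosome reconstitution; Medium: 20 mM HEPES buffer, pH 7.5, containing CHAPS and BSA; Reagent: dATP, cytochrome c, and (Z-DEVD)2-Rh110 caspase-3 substrate; Times: 30 min preincubation, 50 min reaction, room temperature; Signal: Rh110 fluorescence, excitation 480 nm, emission 540 nm; Measure: Caspase-3 activity via Apaf-1.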
Rh110 interf act: Rh110 signal interference in Apaf-1 activator counter-screen. shares compounds with Apaf-1 act. Rh110 fluorescence interference, quenched caspase reaction, Ex480/Em540. fluorescence interference (activity change), % at 20 µM, hits read low. 980 tested, under 10 active. AID 504616;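 active = mean activity change at or below -40% when tested at 20 µM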
Apaf-1 act conf2: confirmation of human Apaf-1 activators; reconstituted apoptosome caspase-3 activity, DEVD-Rh110 fluorescence; active compounds read low; activity change, negative = activation, % at 20 µM; shares compounds with Apaf-1 act; hit rate 5% among 980;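 active = mean activity change at or below -40%, meaning activation of 40% or more, at 20 µM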
Active calls of the source: *; x = no result given.

SMILES | Apaf-1 act | Rh110 interf act | Apaf-1 act conf2
Cc1cccc2cc(C(c3nnnn3CC3CCCO3)N3CCc4ccccc4C3)c(=O)[nH]c12 (stereo not drawn) | 79 | x | x
COc1ccc(CCNC(=O)CSc2nnc(C(C)N(C)C)n2Cc2ccccc2)cc1OC (stereo not drawn) | -60* | 22 | 15
c1ccc(-c2sc3ccccc3c2-c2ccc(OCCN3CCCCC3)cc2)cc1 | 52 | x | x
CN1CCc2nc(SCc3ccc(Cl)cc3)c(C#N)c(-c3cccs3)c2C1 | 83 | x | x
CCOc1ccccc1NC(=O)c1ccc(Cl)c(NC(=O)CC(c2ccccc2)c2ccccc2)c1 | -55* | 6 | 14
C=CC[C@@H](Cc1ccc(F)cc1)C(=O)OC[C@H]1CCCN1C(=O)[C@@H](CC=C)CC(=O)N[C@H](CO)Cc1ccccc1 | 41 | x | x
CC(=O)c1ccc(NC2=C(N3CCOCC3)C(=O)c3ccccc3C2=O)cc1 | 80 | x | x
CNS(=O)(=O)Cc1ccc2[nH]cc(CCN(C)C)c2c1 | 1 | x | x
Cc1ccc(NC(=O)Nc2nnc(CSCCOc3ccc(Cl)cc3)s2)cc1 | -253* | 3 | 12
CC(=O)N1CCc2cc(Br)cc(S(=O)(=O)NCCCN3CCCC(C)C3)c21 (stereo not drawn) | -41* | -5 | 12
CCC1Oc2ccccc2N(CC(=O)NC2CCCCC2C)C1=O (stereo not drawn) | -224* | 7 | 15
CC1(C(=O)NC2CCCC2)CCC(=O)N1Cc1ccccc1Cl (stereo not drawn) | -106* | -8 | 9
C=CCC[C@@H](Cc1ccc(F)cc1)C(=O)OC[C@@H]1CCCN1C(=O)[C@H](CC=C)CC(=O)N[C@H](CO)Cc1ccccc1 | 43 | x | x
O=C(c1ccc([N+](=O)[O-])o1)N(Cc1nnc(-c2ccccc2Cl)o1)C1CC1 | 51 | x | x
COc1ccc(C(=O)NCCc2nnc3ccc(SCC(=O)NCCc4ccc(OC)c(OC)c4)nn23)cc1 | -410* | -4 | 9
CCOc1ccc(NS(=O)(=O)c2ccc(C(=O)N(CC)CC(=O)NCc3cccs3)cc2)cc1 | 61 | x | x
COC(=O)C1=C(C)NC(C)=C(C(=O)OC(C)C)C1c1cccc2nonc12 (stereo not drawn) | -207* | 1 | 8
CC(C)N(Cc1cc2ccccc2[nH]c1=O)C(=O)C1CCCCC1 | 57 | x | x
CCN(CC)CCN(C(=O)c1ccc2c(c1)CCCC2)c1nc2ccc(C)cc2s1 | 51 | x | x
Cc1ccc(C(=O)NC2CCN(C(=O)Nc3ccccc3)CC2)cc1 | -50* | 5 | 6
Nc1c(C(=O)NCc2ccco2)c2nc3ccccc3nc2n1CCc1ccccc1F | 61 | x | x
CCN(CC)CCOc1ccc(/C(=C(\Cl)c2ccccc2)c2ccccc2)cc1 | 66 | x | x
CC1OC(Nc2cccc3ccccc23)C(O)C(O)C1O (stereo not drawn) | 96 | x | x
C#CCOCCOCCOCCNc1nc(N2CCN(C(=O)CCCCCCCCCCNC(=O)[C@H](CCCCN)n3cc(C)nn3)CC2)nc(N2CCN(C(=O)CCCCCCCCCCNC(=O)[C@H](CCCN=C(N)N)n3cc(C[C@@H](C)CC)nn3)CC2)n1 | 75 | x | x
CC(C)C[C@@H](C(=O)NC1CCN(Cc2ccccc2)CC1)N1C(=O)N2CCc3c([nH]c4ccccc34)[C@@]2(C)C1=O | 45 | x | x
SMILES | Apaf-1 act | Rh110 interf act | Apaf-1 act conf2
Cc1cccc(NC(=O)CN(C)S(=O)(=O)c2cccc3cccnc23)c1C | -164* | 6 | 3
CCCCCc1ccc(OCCCC[n+]2ccc(C)cc2)c(CCCCC)c1 | 56 | x | x
O=C1C2=C(c3ccccc31)[N+](=O)C1CCCCC1N2[O-] (stereo not drawn) | 54 | x | x
CCc1noc(C)c1C(=O)N1CCN(S(=O)(=O)c2c(C)cc(C)cc2C)CC1 | 57 | x | x
CC(C)(C)OC(=O)NCCCCCNC(=O)c1nc[nH]c1C(=O)NCCCCCNC(=O)OC(C)(C)C | -50* | 8 | -2
CC(C)(C)C(=O)[C@@H]1[C@@H]2C(=O)N(C3CCCCC3)C(=O)[C@@H]2[C@H]2c3ccccc3C=CN12 | 64 | x | x
O=C1C2C3C=CC(C3)C2C(=O)N1CNc1ccc(O)cc1 (stereo not drawn) | 94 | x | x
CCCN(CC(=O)Nc1ccccc1C)C(=O)C1CCN(c2ncnc3sc(C)c(C)c23)CC1 | 49 | x | x
Cc1ccc(C(=O)N/N=C/c2ccc(-c3ccccc3[N+](=O)[O-])o2)cn1 | 75 | x | x
CC1=NN(c2ccccc2)C(=O)/C1=C/c1cccs1 | 90 | x | x
CC1=NN(c2cccc(Cl)c2)C(=O)C1 | 75 | x | x
Cc1ccc(-c2nc3n(n2)Cc2ccccc2-3)cc1 | -197* | 0 | 13
OCc1cc(C(O)CNCCCCCCOCCCCc2ccccc2)ccc1O (stereo not drawn) | 42 | x | x
COc1cccc(Cn2c(N)c(C#N)c3nc4ccccc4nc32)c1OC | 92 | x | x
O=C1Cc2ccccc2C(=O)N1Cc1ccccc1 | 52 | x | x
